The record followed here is ChEMBL document CHEMBL3763088, “Design, synthesis, and biological evaluation of water-soluble amino acid prodrug conjugates derived from combretastatin, dihydronaphthalene, and benzosuberene-based parent vascular disrupting agents” (Bioorg Med Chem, 2016).

The subject of data set [1] is NCI-H460. The data set can be described thus: Cytotoxicity against human NCI-H460 cells assessed as growth inhibition using compound dissolved in DMSO after 48 hrs by SRB assay. Type of data set: functional. Conditions: NCI-H460, 48 h. An outline of the steps:
(§1)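 Cells kept at 37 °C, 5% CO2, up to passage 15. Plated at 7500 cells/well in DMEM with 5% FBS and 1% gentamycin, grown 24 h, then given 10-fold serial dilutions for 48 h. Fixed with 10% TCA (final), SRB-stained, read at 540 nm, normalized at 630 nm. GI50 is the concentration halving net protein staining versus controls, taken from optical density data.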
For orientation: In SRB staining, fixed cells bind dye roughly in proportion to their protein.

Data set [2] can be described thus: Cytotoxicity against human DU145 cells assessed as growth inhibition using compound dissolved in water after 48 hrs by SRB assay. Type of data set: functional. Conditions: DU-145, 48 h. An outline of the steps: as §1
A short description of data set [3]: Cytotoxicity against human SKOV3 cells assessed as growth inhibition using compound dissolved in water after 48 hrs by SRB assay. Conditions: SK-OV-3, 48 h. Type of data set: functional. The method in brief:
as §1

Data set [4] concerns the target T1, Leucine aminopeptidase (Sus scrofa, UniProt Q29571).
T1 sequence (Q29571 whole entry): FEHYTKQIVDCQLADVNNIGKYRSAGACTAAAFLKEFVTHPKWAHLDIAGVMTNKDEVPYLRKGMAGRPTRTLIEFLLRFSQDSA
The data set can be described thus: Prodrug conversion assessed as porcine leucine aminopeptidase-mediated compound cleavage at 25 hrs using 0.12 units of enzyme by HPLC analysis. The data set is classed as ADME. Conditions: pig. An outline of the steps: (§2)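 Porcine kidney microsomal LAP; units defined with 24 mM L-leucine p-nitroanilide in 50 mM sodium phosphate pH 7.2 at 37 °C. Enzyme preincubated in the same buffer at 37 °C, then substrate added. Aliquots were quenched with acetonitrile on ice, centrifuged and run on C18 HPLC (acetonitrile/water, 0.05% TFA, 1.0 mL/min, 22 °C, diode-array UV). Cleavage % from the parent/prodrug peak-area ratio; amounts from calibration curves.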

Data set [5] concerns NCI-H460. The data set can be described thus: Cytotoxicity against human NCI-H460 cells assessed as growth inhibition using compound dissolved in water after 48 hrs by SRB assay. The data set is classed as functional. Conditions: NCI-H460, 48 h. An outline of the steps:
as §1

The target of data set [6] is T1, Leucine aminopeptidase. The data set can be described thus: Prodrug conversion assessed as porcine leucine aminopeptidase-mediated compound cleavage by HPLC analysis. Type of data set: ADME. Conditions: pig. An outline of the steps: as §2
Data set [7] in a line: Cytotoxicity against human SKOV3 cells assessed as growth inhibition using compound dissolved in DMSO after 48 hrs by SRB assay. Conditions: SK-OV-3, 48 h. The data set is classed as functional. An outline of the steps: as §1
A short description of data set [8]: Cytotoxicity against human DU145 cells assessed as growth inhibition using compound dissolved in DMSO after 48 hrs by SRB assay. Type of data set: functional. Conditions: DU-145, 48 h. An outline of the steps: as §1
Data set [9] deals with NCI-H460. The data set can be described thus: Cytotoxicity against human NCI-H460 cells assessed as growth inhibition after 48 hrs by SRB assay. Type of data set: functional. The method in brief:
as §1

Data set [10] addresses T1, Leucine aminopeptidase. The data set can be described thus: Activity at porcine leucine aminopeptidase by HPLC analysis. Type of data set: ADME. Conditions: pig. The method in brief:
as §2

A short description of data set [11]: Cytotoxicity against human SKOV3 cells assessed as growth inhibition after 48 hrs by SRB assay. The data set is classed as functional, SK-OV-3. The method in brief:
as §1

The test system of data set [12] is MDA-MB-231. The data set can be described thus: Induction of tumor-specific vascular damage in luciferase expressing human MDA-MB-231 cells xenografted in SCID mouse assessed as reduction in light emission at 10 mg/kg at 24 hrs post dose by bioluminescence imaging assay (reference value: 24%). Type of data set: functional. Conditions: MDA-MB-231, 24 h. For orientation: A xenograft is tissue or cells of one species grown in another, often human tumour cells in immunodeficient mice.

The test system of data set [13] is MDA-MB-231. The data set can be described thus: Induction of tumor-specific vascular damage in luciferase expressing human MDA-MB-231 cells xenografted in SCID mouse assessed as reduction in light emission at 15 mg/kg at 4 hrs post dose by bioluminescence imaging assay (reference value: 22%). Type of data set: functional. Conditions: MDA-MB-231, 4 h.
For data set [14], the system named is MDA-MB-231. The data set can be described thus: Induction of tumor-specific vascular damage in luciferase expressing human MDA-MB-231 cells xenografted in SCID mouse assessed as reduction in light emission at 10 mg/kg at 4 hrs post dose by bioluminescence imaging assay (reference value: 22%). Type of data set: functional. Conditions: MDA-MB-231, 4 h.
The nature of data set [15]: Cytotoxicity against human DU145 cells assessed as growth inhibition after 48 hrs by SRB assay. The data set is classed as functional, DU-145. An outline of the steps: as §1
For data set [16], the system named is MDA-MB-231. The data set can be described thus: Induction of tumor-specific vascular damage in luciferase expressing human MDA-MB-231 cells xenografted in SCID mouse assessed as reduction in light emission at 15 mg/kg at 24 hrs post dose by bioluminescence imaging assay (reference value: 24%). The data set is classed as functional. Conditions: MDA-MB-231, 24 h.

Data set [17] addresses Tubulin (Bos taurus, UniProt Q6B856+Q862L2+Q862F3). The data set can be described thus: Inhibition of bovine brain tubulin polymerization preincubated for 15 mins by spectrophotometric analysis. The method in brief:
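Purified bovine brain tubulin, 1.0 mg/mL (10 μM), in 0.8 M monosodium glutamate pH 6.6 with 4% DMSO and varied compound. Temperature jumped from 0 to 30 °C; turbidity at 350 nm followed for 20 min.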

In data set [18] the target is T1, Leucine aminopeptidase. The data set can be described thus: Drug level assessed as porcine leucine aminopeptidase-mediated compound formation treated with (Z)-N,N''-(3-Methoxy-6-(3,4,5-trimethoxystyryl)-1,2-phenylene)bis(2-aminoacetamide) after 25 hrs using 3.7 units of enzyme by HPLC analysis. The data set is classed as ADME. Conditions: pig. An outline of the steps:
as §2

Data set [19] concerns the target T1, Leucine aminopeptidase. The data set can be described thus: Drug level assessed as porcine leucine aminopeptidase-mediated compound formation treated with (Z)-N,N''-(3-Methoxy-6-(3,4,5-trimethoxystyryl)-1,2-phenylene)bis(2-aminoacetamide) after 25 hrs using 1.5 units of enzyme by HPLC analysis. Conditions: pig. The data set is classed as ADME. The method in brief: as §2

Data set [20] deals with T1, Leucine aminopeptidase. The data set can be described thus: Drug level assessed as porcine leucine aminopeptidase-mediated compound formation treated with (Z)-N,N''-(3-Methoxy-6-(3,4,5-trimethoxystyryl)-1,2-phenylene)bis(2-aminoacetamide) after 25 hrs using 0.12 units of enzyme by HPLC analysis. The data set is classed as ADME. Conditions: pig. An outline of the steps:
as §2

In general, GI50 refers to the concentration at which growth is held to half of that of the control. One may read the inhibition in vivo as the percentage by which the read-out fell short of the control. Broadly, the IC50 is the midpoint of a concentration-inhibition curve.

Bounds are passed on as bounds.

`COc1ccc(/C=C\c2cc(OC)c(OC)c(OC)c2)c(NC(=O)CN)c1NC(=O)CN.Cl.Cl`: the GI50 in [1] was above 68500 nM; in data set [2] it was above 90400 nM; in data set [3], above 56400 nM; in data set [5], above 96600 nM; in [7], 39300 nM; in data set [8], above 64700 nM. In addition, the Drug metabolism is on record as above 95% in data set [4] and below 50% in data set [6].
Take `COc1ccc2c(c1NC(=O)CN)CCC=C2c1cc(OC)c(OC)c(OC)c1.Cl`: the GI50 is 42 nM in data set [9], 48.5 nM in data set [11] and 58.5 nM in data set [15]. The molecule further registered an Activity in data set [10] of 15.5 µM/min. Moreover, the results for the inhibition in vivo at 10 mg/kg in [12] and in [14] were 55% and 70%, respectively. The inhibition in vivo at 15 mg/kg in data set [13] was 97%; in data set [16], 90%. Besides, the Drug metabolism in [6] came to 100%.
Consider `COc1ccc(/C=C\c2cc(OC)c(OC)c(OC)c2)c(N)c1N`, for which the GI50 is 35.9 nM in [9]; 23.5 nM in data set [11] (Homo sapiens, SK-OV-3, 48 h); 39.1 nM in [15]. In addition, in data set [17], the IC50 was 1500 nM. For the same molecule, the Drug metabolism result in data set [18], in data set [19] and in [20] was “metabolite_detected” in each case.
